Laboratory results as given in ChEMBL document CHEMBL4428053, “Application of a Parallel Synthetic Strategy in the Discovery of Biaryl Acyl Sulfonamides as Efficient and Selective NaV1.7 Inhibitors” (J Med Chem, 2016).
Calls of active or inactive are those of the source. The calls are words filed in the database; no cut-off is given here.

Columns and labels:
in vitro [1] = details: rat, liver microsomes
[2] = target: T1, Sodium channel protein type 9 subunit alpha (Homo sapiens, UniProt Q15858); assay: Inhibition of human Nav1.7 expressed in HEK293 cells incubated for 3 to 5 mins at -125 mV holding potential by electrophysiology assay; format: cell-based
[3] = target: Sodium channel protein type 5 subunit alpha (Homo sapiens, UniProt Q14524); assay: Inhibition of human Nav1.5 expressed in HEK293 cells incubated for 3 to 5 mins at -50 mV holding potential by electrophysiology assay; format: cell-based
in vitro [4] = details: human, liver microsomes
[5] = target: T1, Sodium channel protein type 9 subunit alpha; assay: Inhibition of human Nav1.7 expressed in HEK293 cells at 5 uM incubated for 3 to 5 mins at -125 mV holding potential by electrophysiology assay relative to control; format: cell-based
Target sequence in this assay (Q15858 whole entry, looked up): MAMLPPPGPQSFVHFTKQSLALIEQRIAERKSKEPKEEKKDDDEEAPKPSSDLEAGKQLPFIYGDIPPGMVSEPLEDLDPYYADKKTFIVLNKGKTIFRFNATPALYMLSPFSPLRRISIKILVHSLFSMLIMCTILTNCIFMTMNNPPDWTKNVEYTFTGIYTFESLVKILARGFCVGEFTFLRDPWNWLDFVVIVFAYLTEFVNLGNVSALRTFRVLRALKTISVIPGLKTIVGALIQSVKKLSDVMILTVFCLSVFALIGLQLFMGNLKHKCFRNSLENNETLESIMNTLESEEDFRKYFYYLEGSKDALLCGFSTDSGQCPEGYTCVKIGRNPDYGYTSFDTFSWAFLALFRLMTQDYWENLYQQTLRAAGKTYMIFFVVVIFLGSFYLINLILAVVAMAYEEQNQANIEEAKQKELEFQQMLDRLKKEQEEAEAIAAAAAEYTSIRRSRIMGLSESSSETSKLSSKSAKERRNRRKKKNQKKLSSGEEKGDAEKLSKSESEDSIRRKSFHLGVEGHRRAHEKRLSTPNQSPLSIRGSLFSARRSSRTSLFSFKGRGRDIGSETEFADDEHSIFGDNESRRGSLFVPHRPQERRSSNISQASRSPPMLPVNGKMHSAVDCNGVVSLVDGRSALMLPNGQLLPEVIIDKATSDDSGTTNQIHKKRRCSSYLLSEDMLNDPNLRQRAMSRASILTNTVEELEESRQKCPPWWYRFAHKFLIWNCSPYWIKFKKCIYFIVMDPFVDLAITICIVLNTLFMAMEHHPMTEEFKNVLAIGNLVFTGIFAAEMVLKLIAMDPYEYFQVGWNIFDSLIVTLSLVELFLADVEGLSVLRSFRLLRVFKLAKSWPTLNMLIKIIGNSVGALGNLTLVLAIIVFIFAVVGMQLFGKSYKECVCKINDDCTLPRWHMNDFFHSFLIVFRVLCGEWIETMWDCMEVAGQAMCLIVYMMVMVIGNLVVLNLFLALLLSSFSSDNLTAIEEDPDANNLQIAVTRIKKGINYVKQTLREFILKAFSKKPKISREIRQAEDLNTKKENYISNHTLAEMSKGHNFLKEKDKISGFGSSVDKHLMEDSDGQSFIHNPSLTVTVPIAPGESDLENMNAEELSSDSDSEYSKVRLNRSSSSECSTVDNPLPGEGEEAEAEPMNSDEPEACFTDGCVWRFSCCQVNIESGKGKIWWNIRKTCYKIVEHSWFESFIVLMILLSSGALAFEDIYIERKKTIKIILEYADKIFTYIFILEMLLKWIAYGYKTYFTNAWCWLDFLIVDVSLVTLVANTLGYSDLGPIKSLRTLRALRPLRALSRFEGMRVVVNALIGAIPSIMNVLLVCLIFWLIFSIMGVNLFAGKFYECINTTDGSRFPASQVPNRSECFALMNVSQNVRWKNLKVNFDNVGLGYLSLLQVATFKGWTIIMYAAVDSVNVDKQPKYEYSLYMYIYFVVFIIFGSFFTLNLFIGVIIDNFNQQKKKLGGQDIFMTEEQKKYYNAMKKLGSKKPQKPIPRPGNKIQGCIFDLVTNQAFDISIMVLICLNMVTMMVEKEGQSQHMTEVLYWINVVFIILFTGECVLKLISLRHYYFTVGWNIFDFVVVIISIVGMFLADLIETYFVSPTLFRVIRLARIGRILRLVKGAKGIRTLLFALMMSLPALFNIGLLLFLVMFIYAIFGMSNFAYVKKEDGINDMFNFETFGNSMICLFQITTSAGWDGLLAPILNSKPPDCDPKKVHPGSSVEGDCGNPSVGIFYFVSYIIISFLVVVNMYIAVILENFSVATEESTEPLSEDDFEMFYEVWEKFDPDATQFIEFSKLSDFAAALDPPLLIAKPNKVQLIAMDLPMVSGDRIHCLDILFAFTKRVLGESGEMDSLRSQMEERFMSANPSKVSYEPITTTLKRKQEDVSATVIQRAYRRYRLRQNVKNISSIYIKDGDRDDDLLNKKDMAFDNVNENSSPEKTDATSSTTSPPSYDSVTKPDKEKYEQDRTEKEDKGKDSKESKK

[6] = Clearance in Harlan rat at 1 mg/kg, iv by LC-MS/MS analysis; format: ADME, organism-based; details: in vivo
In short: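 Male fed rats. The IV dose was given in 100% DMSO. The oral dose was given in 1% Tween 80, 2% HPMC, 97% water/NaOH (pH 8.5).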

[7] = Protein binding in rat plasma at 5 uM after 45 mins by LC-MS/MS analysis; format: ADME, cell-free; details: read-out: PPB
[8] = target: Voltage-gated inwardly rectifying potassium channel KCNH2 (Homo sapiens, UniProt Q12809)
Homo sapiens = species on record: Homo sapiens; assay: Selectivity ratio of IC50 for human Nav1.5 expressed in HEK293 cells to human Nav1.7 expressed in HEK293 cells; format: cell-based
In short: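 IC50s come from PatchXpress automated electrophysiology, and the ratio divides the hNav1.5 IC50 by the hNav1.7 IC50. For hNav1.7, cells were held at a voltage giving 20-50% channel inactivation. For hNav1.5, cells were held at -50 mV on the same platform.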

Mus musculus = assay: In vivo inhibition of Nav1.7 in C57BL/6 mouse assessed as reduction in histamine-induced scratching bouts at 30 mg/kg, po administered 4 hrs prior to histamine challenge measured for 15 mins; format: functional, organism-based
In short: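 Mice were dosed orally with vehicle, diphenhydramine (30 mg/kg, n = 8) or test article at 30 (n = 9), 100 (n = 10) or 300 (n = 10) mg/kg; vehicle n = 12. All groups received histamine intradermally. Total scratch bouts were counted, with unbound plasma concentration reported per dose. Statistics: one-way ANOVA with Dunnett's test versus vehicle.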

Cytochrome P450 2D6 [9] = target: T2, Cytochrome P450 2D6 (Homo sapiens, UniProt P10635)
Cytochrome P450 2C9 [10] = target: T3, Cytochrome P450 2C9 (Homo sapiens, UniProt P11712)
Cytochrome P450 3A4 [11] = target: T4, Cytochrome P450 3A4 (Homo sapiens, UniProt P08684)
Cytochrome P450 2D6 [12] = target: T2, Cytochrome P450 2D6; remark: listed apart in the source
Cytochrome P450 2C9 [13] = target: T3, Cytochrome P450 2C9; remark: listed apart in the source
Cytochrome P450 3A4 [14] = target: T4, Cytochrome P450 3A4; remark: listed apart in the source

Sequence of Voltage-gated inwardly rectifying potassium channel KCNH2 (Q12809 whole entry): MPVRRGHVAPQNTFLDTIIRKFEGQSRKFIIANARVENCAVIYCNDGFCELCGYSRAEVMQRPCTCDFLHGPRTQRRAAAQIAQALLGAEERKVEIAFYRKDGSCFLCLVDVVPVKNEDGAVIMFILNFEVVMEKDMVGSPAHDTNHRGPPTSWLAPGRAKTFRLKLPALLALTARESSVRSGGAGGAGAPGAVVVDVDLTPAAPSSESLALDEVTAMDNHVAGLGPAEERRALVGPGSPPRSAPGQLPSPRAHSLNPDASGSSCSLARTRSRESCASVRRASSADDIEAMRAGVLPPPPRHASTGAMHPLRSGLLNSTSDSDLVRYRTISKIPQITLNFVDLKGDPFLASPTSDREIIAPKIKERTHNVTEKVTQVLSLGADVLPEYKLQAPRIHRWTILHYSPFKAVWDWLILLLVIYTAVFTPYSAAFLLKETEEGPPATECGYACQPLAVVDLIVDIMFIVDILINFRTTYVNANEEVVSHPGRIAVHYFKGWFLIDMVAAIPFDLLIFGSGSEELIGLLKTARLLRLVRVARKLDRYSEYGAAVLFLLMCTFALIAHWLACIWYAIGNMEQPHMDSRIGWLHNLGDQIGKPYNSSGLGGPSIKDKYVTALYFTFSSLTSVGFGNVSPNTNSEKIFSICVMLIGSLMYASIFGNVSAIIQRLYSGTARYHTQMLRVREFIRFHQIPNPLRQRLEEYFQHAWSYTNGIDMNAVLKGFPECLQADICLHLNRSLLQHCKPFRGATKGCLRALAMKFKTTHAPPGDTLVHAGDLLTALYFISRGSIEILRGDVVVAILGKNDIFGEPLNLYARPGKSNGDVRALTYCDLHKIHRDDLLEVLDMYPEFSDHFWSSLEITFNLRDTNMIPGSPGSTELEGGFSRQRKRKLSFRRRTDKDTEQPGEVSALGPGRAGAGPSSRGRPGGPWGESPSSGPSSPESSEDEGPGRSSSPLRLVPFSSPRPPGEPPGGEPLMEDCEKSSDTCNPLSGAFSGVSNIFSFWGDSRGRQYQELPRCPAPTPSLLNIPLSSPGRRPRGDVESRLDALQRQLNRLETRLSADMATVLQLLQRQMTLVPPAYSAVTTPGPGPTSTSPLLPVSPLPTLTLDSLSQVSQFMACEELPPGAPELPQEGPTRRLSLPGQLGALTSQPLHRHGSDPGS
Sequence of Sodium channel protein type 5 subunit alpha (Q14524 whole entry): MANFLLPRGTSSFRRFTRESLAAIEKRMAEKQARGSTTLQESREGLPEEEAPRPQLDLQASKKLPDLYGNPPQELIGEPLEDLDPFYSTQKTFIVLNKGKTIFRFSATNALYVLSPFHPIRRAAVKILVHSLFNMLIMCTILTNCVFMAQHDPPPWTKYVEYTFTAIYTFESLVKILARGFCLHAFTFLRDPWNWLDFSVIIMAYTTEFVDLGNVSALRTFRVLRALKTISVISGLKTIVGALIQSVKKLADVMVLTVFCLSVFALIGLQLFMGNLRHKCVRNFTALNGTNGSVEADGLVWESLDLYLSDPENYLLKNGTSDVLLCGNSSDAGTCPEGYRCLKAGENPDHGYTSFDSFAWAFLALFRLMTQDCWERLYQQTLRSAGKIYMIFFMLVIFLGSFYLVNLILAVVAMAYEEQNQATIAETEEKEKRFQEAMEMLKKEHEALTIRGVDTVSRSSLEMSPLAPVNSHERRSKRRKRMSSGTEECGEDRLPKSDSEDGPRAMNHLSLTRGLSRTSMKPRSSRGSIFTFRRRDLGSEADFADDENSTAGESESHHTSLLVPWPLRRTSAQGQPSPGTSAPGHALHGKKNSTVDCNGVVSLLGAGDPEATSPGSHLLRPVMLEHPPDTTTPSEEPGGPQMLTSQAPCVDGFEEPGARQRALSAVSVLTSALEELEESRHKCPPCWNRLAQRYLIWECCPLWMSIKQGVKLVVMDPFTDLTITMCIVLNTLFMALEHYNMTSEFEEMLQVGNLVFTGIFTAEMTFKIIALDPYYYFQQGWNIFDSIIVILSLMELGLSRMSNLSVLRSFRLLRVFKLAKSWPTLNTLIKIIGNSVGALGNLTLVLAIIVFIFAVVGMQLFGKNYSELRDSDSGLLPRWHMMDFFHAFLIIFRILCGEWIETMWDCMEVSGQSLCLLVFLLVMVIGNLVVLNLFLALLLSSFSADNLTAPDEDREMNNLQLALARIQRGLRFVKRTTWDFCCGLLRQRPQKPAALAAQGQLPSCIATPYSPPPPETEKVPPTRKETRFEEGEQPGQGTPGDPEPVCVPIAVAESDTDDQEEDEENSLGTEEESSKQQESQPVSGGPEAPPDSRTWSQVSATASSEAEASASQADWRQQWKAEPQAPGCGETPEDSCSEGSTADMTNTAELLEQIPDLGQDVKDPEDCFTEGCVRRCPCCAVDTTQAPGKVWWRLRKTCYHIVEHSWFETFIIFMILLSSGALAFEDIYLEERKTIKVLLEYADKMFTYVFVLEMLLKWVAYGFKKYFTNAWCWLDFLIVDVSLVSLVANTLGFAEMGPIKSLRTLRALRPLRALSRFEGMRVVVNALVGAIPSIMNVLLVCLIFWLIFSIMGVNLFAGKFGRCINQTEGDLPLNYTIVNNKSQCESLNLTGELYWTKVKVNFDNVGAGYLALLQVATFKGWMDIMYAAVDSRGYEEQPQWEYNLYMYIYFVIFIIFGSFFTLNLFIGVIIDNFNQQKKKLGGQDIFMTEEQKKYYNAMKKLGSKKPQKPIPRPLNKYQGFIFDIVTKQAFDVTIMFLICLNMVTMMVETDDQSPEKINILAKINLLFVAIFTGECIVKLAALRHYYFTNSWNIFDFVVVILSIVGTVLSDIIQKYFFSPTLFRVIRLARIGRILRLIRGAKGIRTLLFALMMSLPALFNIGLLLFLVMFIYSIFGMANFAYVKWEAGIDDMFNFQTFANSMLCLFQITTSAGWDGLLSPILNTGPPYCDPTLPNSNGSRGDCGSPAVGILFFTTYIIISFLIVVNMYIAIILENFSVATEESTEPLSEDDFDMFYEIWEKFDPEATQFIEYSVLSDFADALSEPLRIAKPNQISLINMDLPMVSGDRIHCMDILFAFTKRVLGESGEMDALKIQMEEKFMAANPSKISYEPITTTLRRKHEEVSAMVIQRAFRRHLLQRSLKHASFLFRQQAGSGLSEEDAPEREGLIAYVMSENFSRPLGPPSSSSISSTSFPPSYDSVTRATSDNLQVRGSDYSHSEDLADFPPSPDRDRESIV

Structure (SMILES) | microsomal CLint at 1 µM (in vitro [1]) [µL/min/mg] | IC50 [2] [µM] | IC50 [3] [µM] | microsomal CLint at 1 µM (in vitro [4]) [µL/min/mg] | inhibition [5] [%] | further results
CC(C)COc1ncc(-c2ccc(C(=O)NS(C)(=O)=O)cc2F)cc1Cl | 22 | 0.66 | 23 | 27 |  | 
CC(C)(C)OC(=O)N[C@@H](CC(=O)NS(C)(=O)=O)Cc1ccc(Cl)c(Cl)c1 |  |  |  |  | < 5 | 
CS(=O)(=O)NC(=O)c1cscc1SCc1ccc(Cl)c(Cl)c1 |  |  |  |  | < 5 | 
COc1cc(C(=O)NS(C)(=O)=O)ccc1-c1cnc(Oc2cc(Cl)cnc2OC)c(Cl)c1 | < 14 | 0.15 | 11.6 | < 14 |  | 
CC(C)COc1ncc(-c2ccc(C(=O)NS(C)(=O)=O)cc2Cl)cc1Cl | 16.5 | 0.29 |  | 30 |  | 
CC(C)COc1ncc(-c2ccc(C(=O)NS(C)(=O)=O)cc2)cc1Cl | < 14 | 1.19 |  | 14 |  | 
CS(=O)(=O)NC(=O)c1ccc(=O)n(Cc2ccc(Cl)c(Cl)c2)c1 |  |  |  |  | < 5 | 
CC(C)COc1ncc(-c2c(F)cc(C(=O)NS(C)(=O)=O)cc2F)cc1Cl |  | 1.24 |  |  |  | 
CC(C)COc1ncc(-c2ccc(C(=O)NS(C)(=O)=O)cc2OC(F)(F)F)cc1Cl | < 14 | 0.14 | 3.7 | > 399 |  | 
COc1cc(C(=O)NS(C)(=O)=O)ccc1-c1cnc(Oc2cc(Cl)cc(Cl)c2)c(Cl)c1 | < 14 | 0.036 | 6 | < 14 |  | clearance [6]: 9.33 to 12.2 mL/min/kg; fraction unbound at 0.75 h, 5 µM [7]: < 0.001
CS(=O)(=O)NC(=O)CNC(=O)c1ccc(Cl)c(Cl)c1 |  |  |  |  | < 5 | 
CS(=O)(=O)NC(=O)c1cc(F)c(-c2ccc(Cl)c(Cl)c2)cc1F |  | 2.54 | > 42 |  |  | Ki [8]: > 30 µM
COc1cc(C(=O)NS(C)(=O)=O)ccc1-c1cnc(Oc2cc(Cl)cc(Cl)c2)c(C#N)c1 | 15 |  | 16.1 | 39 |  | clearance [6]: 30 mL/min/kg; fraction unbound at 0.75 h, 5 µM [7]: < 0.001
CS(=O)(=O)NC(=O)c1cc(F)c(COc2ccc(Cl)c(Cl)c2)cc1F |  |  |  |  |  | Ki [8]: > 30 µM
COc1cc(C(=O)NS(C)(=O)=O)c(F)cc1-c1cnc(OCC2(C)CC2)c(Cl)c1 | < 14 | 0.062 |  | 110 |  | 
CC(C)COc1ncc(-c2ccc(C(=O)NS(C)(=O)=O)c(Cl)c2)cc1Cl | < 14 | > 42 |  | 26 |  | 
CC(C)COc1ncc(-c2ccc(C(=O)NS(C)(=O)=O)cc2C(=O)N(C)C)cc1Cl | < 14 | > 42 |  | 19 |  | 
Cc1cc(-c2cnc(OCC(C)C)c(Cl)c2)ccc1C(=O)NS(C)(=O)=O | < 14 | > 42 |  | 22 |  | 
COc1cc(C(=O)NS(C)(=O)=O)ccc1-c1cnc(Oc2cc(F)ccc2F)c(Cl)c1 | 33 |  | 23.7 | < 14 |  | 

Structure (SMILES) | microsomal CLint at 1 µM (in vitro [1]) [µL/min/mg] | IC50 [2] [µM] | IC50 [3] [µM] | microsomal CLint at 1 µM (in vitro [4]) [µL/min/mg] | inhibition [5] [%] | further results
CS(=O)(=O)NC(=O)c1ccc2c(Oc3ccc(Cl)c(C(F)(F)F)c3)nccc2c1 |  | 0.28 | 14.4 |  |  | Ratio IC50 (Homo sapiens): > 40; Ki [8]: > 30 µM
COc1cc(C(=O)NS(C)(=O)=O)ccc1-c1cnc(OCC2(C)CC2)c(Cl)c1 | < 14 | 0.2 | 9.3 | < 14 |  | 
CS(=O)(=O)NC(=O)c1cc(F)c(Oc2ccc(Cl)c(Cl)c2)cc1F |  | 0.74 | > 30 |  |  | Ki [8]: > 30 µM
COc1cc(C(=O)NS(C)(=O)=O)c(F)cc1-c1cnc(OC2CCC2)c(Cl)c1 |  | 0.11 |  |  |  | 
CS(=O)(=O)NC(=O)c1cc(-c2ccc(Cl)c(Cl)c2)nc2ccccc12 |  |  |  |  | < 5 | 
CS(=O)(=O)NC(=O)Cc1ccc(Cl)c(Cl)c1 |  |  |  |  | < 5 | 
CS(=O)(=O)NC(=O)Cc1ccc(NS(=O)(=O)c2ccc(Cl)c(Cl)c2)cc1 |  |  |  |  | < 5 | 
CC(C)COc1ncc(-c2ncc(C(=O)NS(C)(=O)=O)cc2F)cc1Cl | 18 | 10.6 |  | 18 |  | 
CS(=O)(=O)NC(=O)c1cc(-c2ccc(Cl)c(Cl)c2)on1 |  |  |  |  | < 5 | 
COc1cc(C(=O)NS(C)(=O)=O)ccc1-c1cnc(OCC(C)C)c(Cl)c1 | 32 | 0.35 | > 30 | 44 |  | 
CS(=O)(=O)NC(=O)C(=O)c1cc(-c2ccc(Cl)c(Cl)c2)on1 |  |  |  |  | < 5 | 
CN(C)CCOC(c1ccccc1)c1ccccc1 |  |  |  |  |  | inhibition (Mus musculus): Active
CS(=O)(=O)NC(=O)C1CCN(C(=O)c2ccc(Cl)c(Cl)c2)C1 (stereo unspecified) |  |  |  |  | < 5 | 
CS(=O)(=O)NC(=O)c1csc(Nc2ccc(Cl)c(Cl)c2)n1 |  |  |  |  | < 5 | 
CS(=O)(=O)NC(=O)c1ccc2c(-c3ccc(C(F)(F)F)c(Cl)c3)nccc2c1 |  | 1.55 | > 30 |  |  | Ki [8]: > 30 µM
CS(=O)(=O)NC(=O)c1cc(-c2ccc(Cl)c(Cl)c2)[nH]n1 |  |  |  |  | < 5 | 
O=S(=O)(Nc1ncns1)c1ccc2c(-c3ccc(C(F)(F)F)c(Cl)c3)nccc2c1 |  | 0.59 | 27 |  |  | Ki [8]: 2 µM
CS(=O)(=O)NC(=O)c1ccc2nc(-c3ccc(Cl)c(Cl)c3)cn2c1 |  |  |  |  | < 5 | 
CC(C)COc1ncc(-c2cc(F)c(C(=O)NS(C)(=O)=O)cc2F)cc1Cl | 22 | 0.53 | > 30 | 47 |  | IC50 (Cytochrome P450 2D6 [9]): > 50 µM; IC50 (Cytochrome P450 2C9 [10]): 34.1 µM; IC50 (Cytochrome P450 3A4 [11]): > 50 µM; IC50 (Cytochrome P450 2D6 [12]): > 50 µM; Ki [8]: > 30 µM; IC50 (Cytochrome P450 2C9 [13]): 34.7 µM; IC50 (Cytochrome P450 3A4 [14]): 48.6 µM

Structure (SMILES) | microsomal CLint at 1 µM (in vitro [1]) [µL/min/mg] | IC50 [2] [µM] | IC50 [3] [µM] | microsomal CLint at 1 µM (in vitro [4]) [µL/min/mg] | inhibition [5] [%] | further results
Cc1nn(-c2ccc(Cl)c(Cl)c2)c(C)c1C(=O)NS(C)(=O)=O |  |  |  |  | < 5 | 
CS(=O)(=O)NC(=O)c1ccc(-c2ccc(Cl)c(Cl)c2)cc1 |  | 10.7 | > 42 |  |  | Ki [8]: > 30 µM
COc1cc(C(=O)NS(C)(=O)=O)ccc1-c1cnc(Sc2cccc(C)c2)c(Cl)c1 | < 14 | 0.16 |  | 199 |  | 
COc1cc(C(=O)NS(C)(=O)=O)ccc1-c1cnc(Oc2cc(Cl)cc(Cl)c2)c(C(F)F)c1 | < 14 |  | 18.8 | < 14 |  | 
COc1cc(C(=O)NS(C)(=O)=O)ccc1-c1cnc(Oc2cc(Cl)cc(Cl)c2)c(C(F)(F)F)c1 | < 14 | 0.028 | 2.35 | < 14 |  | 
CC(C)COc1ncc(-c2ccc(C(=O)NS(C)(=O)=O)cc2C2=CCOC2)cc1Cl | < 14 | 0.26 | > 42 | > 399 |  | 
CC(C)COc1ncc(Oc2nccc3cc(C(=O)NS(C)(=O)=O)ccc23)cc1Cl |  | 0.2 |  |  |  | 
CS(=O)(=O)NC(=O)C1CC(=O)N(c2ccc(Cl)c(Cl)c2)C1 (stereo unspecified) |  |  |  |  | < 5 | 
CC(C)COc1ncc(-c2ccc(C(=O)NS(C)(=O)=O)cc2C(F)(F)F)cc1Cl | < 14 | 0.27 | 3.1 | > 399 |  | 
COc1cc(C(=O)NS(C)(=O)=O)ccc1-c1cnc(N2CCC[C@H]2C(C)C)c(Cl)c1 | 40 |  | 2.5 | 385 |  | 
CS(=O)(=O)NC(=O)CSCc1ccc(Cl)c(Cl)c1 |  |  |  |  | < 5 | 
CC(C)COc1ncc(-c2ccc(C(=O)NS(C)(=O)=O)cc2C#N)cc1Cl | < 14 | 1.62 | 24 | 20 |  | 
CS(=O)(=O)NC(=O)C1CC(=O)N(Cc2ccc(Cl)c(Cl)c2)C1 (stereo unspecified) |  |  |  |  | < 5 | 
COc1cc(C(=O)NS(C)(=O)=O)ccc1-c1cnc(OC2CCC2)c(Cl)c1 | 17 | 0.55 | 17.8 | 102 |  | 
CS(=O)(=O)NC(=O)CSCC(=O)Nc1ccc(Cl)c(Cl)c1 |  |  |  |  | < 5 | 
CS(=O)(=O)NC(=O)CCc1ccc(Cl)c(Cl)c1 |  |  |  |  | < 5 | 
COc1cc(C(=O)NS(C)(=O)=O)ccc1-c1cnc(OCc2ccc(Cl)cc2)c(Cl)c1 | < 14 | 0.109 | 21 | < 14 |  | 
CC(C)COc1ncc(-c2ccc(C(=O)NS(C)(=O)=O)c(F)c2)cc1Cl | 28 | 3.04 | 18 | < 14 |  | 
